In ChEMBL document CHEMBL1125370, “Cardiotonic agents. Synthesis and cardiovascular properties of novel 2-arylbenzimidazoles and azabenzimidazoles” (J Med Chem, 1992):
The source made the active and inactive calls. The rule behind the calls is not given here.

Columns and labels:
Cavia porcellus [1] = species: Cavia porcellus; assay: In vitro inotropic activity in isolated left atria from guinea pig.; assay type: functional
Outline: (§1)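 Isolated left atria preparation. Tension max is the maximal increase in developed tension. Bracketed values give the maximal concentration used, and no effect was recorded up to that concentration. Values are means ± SEM.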

Cavia porcellus [2] = species: Cavia porcellus; assay: The compound was tested in vitro for chronotropic activity expressed as the maximal increase in beat/min in isolated right atria from guinea pig
Canis familiaris [3] = assay: In vivo hypotension in anesthetized dog, expressed as the dose of the drug producing a 25% decrease in diastolic arterial pressure (DAP) from control value.; assay type: functional; details: Canis lupus familiaris, Artery
Canis familiaris [4] = assay: In vivo contractility in conscious dog expressed as dose which produced a 50% increase in dP/dt max from the control value; assay type: functional; details: Canis lupus familiaris
Outline: (§2)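 Male beagles (12–15 kg) carried a Königsberg transducer implanted in the left ventricle to record dP/dt max and arterial pressure. Drug or placebo was given by gastric tube as a 1% gum arabic suspension. Effects were followed for 5 h.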

Cavia porcellus [5] = species: Cavia porcellus; assay: In vitro inotropic activity expressed as the maximal increase in developed tension in isolated left atria from guinea pig.; assay type: functional; outline: as §1
Canis familiaris [6] = assay: In vivo contractility in anesthetized dog expressed as dose which produced a 50% increase in dP/dt max from the control value.; assay type: functional; details: Canis lupus familiaris
Cavia porcellus [7] = species: Cavia porcellus; assay: The compound was tested in vitro for chronotropic activity in isolated right atria from guinea pig; assay type: functional
Outline: (§3)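 Isolated right atria, chronotropic read-out. Rate max is the maximal increase in rate, in beat/min. It comes from three to six experiments and was not calculated when rate max was below 30 beat/min. Bracketed values give the maximal concentration used. Means ± SEM.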

Cavia porcellus [8] = species: Cavia porcellus; assay: The compound was tested in vitro for inotropic activity expressed as the maximal increase in developed tension. in isolated left atria from guinea pig;No effect at a maximal concentration of 50 uM; assay type: functional; outline: as §1
Canis familiaris [9] = assay: In vivo contractility in anesthetized dog expressed as dose which produced a 50% increase in dP/dt max from the control value; assay type: functional, Canis lupus familiaris
Cavia porcellus [10] = species: Cavia porcellus; assay: The compound was tested in vitro for inotropic activity in isolated left atria from guinea pig;No effect at a maximal concentration of 50 uM,; assay type: functional
Outline: (§4)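 Isolated left atria preparation. Tension max is the maximal increase in developed tension. […] EC50 was not calculated when tension max was below 250 mg. Bracketed values give the maximal concentration used, and no effect was recorded up to that concentration. Values are means ± SEM.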

Cavia porcellus [11] = species: Cavia porcellus; assay: The compound was tested in vitro for inotropic activity expressed as the maximal increase in developed tension. in isolated left atria from guinea pig,No effect at a maximal concentration of 20 uM; assay type: functional; outline: as §4
Cavia porcellus [12] = species: Cavia porcellus; assay: The compound was tested in vitro for inotropic activity in isolated left atria from guinea pig. No effect at a maximal concentration of 20 uM,; assay type: functional; outline: as §4
Canis familiaris [13] = assay: In vivo hypotension in anesthetized dog expressed as the dose of the drug producing a 25% decrease in DAP from control valueNo effect at a maximal concentration of 50 uM; assay type: functional; details: Canis lupus familiaris
Cavia porcellus [14] = species: Cavia porcellus; assay: The compound was tested in vitro for chronotropic activity in isolated right atria from guinea pig;No effect at a maximal concentration of 50 uM; assay type: functional; outline: as §3
Canis familiaris [15] = assay: In vivo contractility in conscious dog expressed as dose which produced a 50% increase in dP/dt max from the control value;No effect up to 1 mg/kg; assay type: functional, organism-based; set-up: dose 1 mg/kg; details: Canis lupus familiaris; outline: as §2

Row | Structure (SMILES) | EC50 (Cavia porcellus [1]) [µM] | Rate max (Cavia porcellus [2]) [beats min-1] | ED25 (Canis familiaris [3]) [mg/kg] | ED50 (Canis familiaris [4]) [mg/kg] | Ionotropic activity (Cavia porcellus [5]) [mg] | ED50 (Canis familiaris [6]) [mg/kg] | EC50 (Cavia porcellus [7]) [µM] | other results
1 | Cc1[nH]c(=O)c(C#N)cc1-c1ccncc1 [MILRINONE] | 4.7 | 70 | 1 | 2 | 580 | 0.15 | 22 | –
2 | O=C1CCC(c2ccc(Nc3ccncc3)cc2)=NN1 [SENAZODAN] | 34 | 39 | 0.1 | 0.1 | 410 | 0.009 | 20 | –
3 | Cc1cc2[nH]c(-c3ccc(-n4ccnc4)cc3)nc2cc1-n1ccnc1.Cl.O | – | – | > 3 | – | – | – | – | Ionotropic activity (Cavia porcellus [8]): inactive; Contractility (Canis familiaris [9]): > 3 mg/kg; EC50 (Cavia porcellus [10]): Not Active
4 | c1ccc(Nc2ncccc2-c2nc3cc(-n4ccnc4)ccc3[nH]2)cc1 | – | – | – | – | – | – | – | Ionotropic activity (Cavia porcellus [11]): inactive; EC50 (Cavia porcellus [12]): Not Active
5 | c1ccc(-c2nc3cc(-n4ccnc4)ccc3[nH]2)nc1 | > 50 | – | – | – | 170 | > 3 | – | ED25 (Canis familiaris [13]): 3 mg/kg; EC50 (Cavia porcellus [14]): Not Active
6 | COc1cc([S+](C)[O-])ccc1-c1nc2cccnc2[nH]1 (stereo not drawn) [SULMAZOLE] | 31 | 88 | 5 | 10 | 600 | 1 | 100 | –
7 | c1cc(-c2nc3c[nH]c(-n4ccnc4)nc-3n2)ccn1 | – | – | – | – | – | – | – | ED50 (Canis familiaris [15]): inactive
